# T cruzi inh = inhibitors of intracellular T. cruzi growth, primary screen, luminescence, NIH3T3 host cells. T. cruzi beta-gal in NIH3T3, 90 h. inhibition, % (no concentration beside the values). actives 1.4% (n = 300,000);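 active means mean inhibition across valid replicates above about 55%, limit read from the data; inconclusive means mean below that limit but half or more replicates reach it; inactive means mean below it, under half of replicates reach it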;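 further: signal also drops with host cell toxicity which is not excluded here; higher percent means less beta-gal luminescence so fewer parasites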
#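 System: mouse NIH/3T3 fibroblasts infected with β-gal-expressing T. cruzi Tulahuen C4 / Input: NIH/3T3 cells, 5,000 per well / Buffer or medium: Low-serum DMEM with 2% FBS / Probe or stimulus: 5000 reporter trypomastigotes per well / Schedule: ≥90 h infection period, 3 h prior cell attachment / Measured by: GalScreen luminescence, 60 min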
# Mdm2-MdmX inh = inhibitors of human Mdm2-MdmX association, primary screen, cell-based, luminescence, split luciferase, SaOS-2, uHTS; SaOS-2 split-luciferase Mdm2/MdmX complementation; actives 3% (n = 330,000); AID 485346, 2010; inhibition, % at 8 µM;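 active means inhibition of at least 50% at 8 µM in the primary screen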
# Target sequence (O15151 whole entry, looked up): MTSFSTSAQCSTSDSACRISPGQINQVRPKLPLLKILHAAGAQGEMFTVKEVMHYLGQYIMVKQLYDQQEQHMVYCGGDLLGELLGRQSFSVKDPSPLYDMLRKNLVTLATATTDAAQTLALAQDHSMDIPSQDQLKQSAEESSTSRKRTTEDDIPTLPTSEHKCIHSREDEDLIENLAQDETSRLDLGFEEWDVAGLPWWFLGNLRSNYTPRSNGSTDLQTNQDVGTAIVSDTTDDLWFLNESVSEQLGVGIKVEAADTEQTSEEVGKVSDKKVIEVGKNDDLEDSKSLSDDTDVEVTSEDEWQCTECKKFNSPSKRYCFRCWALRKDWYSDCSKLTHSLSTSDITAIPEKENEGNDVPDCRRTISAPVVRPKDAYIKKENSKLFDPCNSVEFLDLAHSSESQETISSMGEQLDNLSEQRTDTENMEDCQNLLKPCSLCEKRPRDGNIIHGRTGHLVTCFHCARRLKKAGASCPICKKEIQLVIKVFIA
# Target sequence (Q00987 whole entry, looked up): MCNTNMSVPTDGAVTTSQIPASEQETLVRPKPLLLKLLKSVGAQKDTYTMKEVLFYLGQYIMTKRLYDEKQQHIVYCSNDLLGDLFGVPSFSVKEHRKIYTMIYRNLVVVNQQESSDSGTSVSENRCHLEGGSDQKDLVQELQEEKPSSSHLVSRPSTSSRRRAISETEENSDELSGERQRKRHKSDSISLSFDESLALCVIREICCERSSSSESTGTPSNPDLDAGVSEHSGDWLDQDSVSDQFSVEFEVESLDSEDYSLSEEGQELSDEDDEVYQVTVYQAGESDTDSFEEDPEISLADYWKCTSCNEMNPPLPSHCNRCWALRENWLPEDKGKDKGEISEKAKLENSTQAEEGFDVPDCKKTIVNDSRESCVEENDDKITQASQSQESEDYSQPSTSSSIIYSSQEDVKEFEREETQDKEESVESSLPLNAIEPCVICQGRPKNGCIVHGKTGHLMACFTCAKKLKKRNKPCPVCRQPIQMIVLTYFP
# aSyn UTR inh = MLPCN primary screen, SNCA 5' untranslated region | alpha-synuclein 5'UTR reporter, inhibitor activity | actives 0.82% (n = 300,000) | inhibition, % (tested at 7.5 µM); in the data active means inhibition above about 60%; inconclusive means no clear call, values can overlap the other calls;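 further: H4 neuroglioblastoma cells stably carrying SNCA 5'UTR luciferase fusion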
# CSC inhib = cancer stem cell viability inhibitors, primary screen, luminescence | inhibition, % at 7.5 µM | actives 1.1% (n = 300,000) | cancer stem cell-like cells viability; in the data active means inhibition above about 75%; inconclusive means no clear call, values can overlap the other calls; tested in HMLE shEcad cells
# SKKanGAS inh = S. pyogenes SKKanGAS growth inhibitors in kanamycin, primary screen, streptokinase expression inhibitor project, SKKanGAS strain, BacTiter-Glo luminescence. inhibition, % at 7.5 µM. actives 1.3% (n = 300,000). 6 h;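 active means mean replicate score, as percent of positive control median, at least 50; inconclusive means mean below 50 but one replicate at or above 50; inactive means mean and every replicate below 50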;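 further: strain carries kanamycin resistance gene driven by streptokinase promoter and grows in 40 µg/ml kanamycin; loss of luminescence reflects streptokinase promoter inhibition or plain growth inhibition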
# Mdm2 MdmX conf = Mdm2-MdmX complex disruptors, retested hits, confirmation, luminescence, single concentration | shares compounds with Mdm2-MdmX inh | Mdm2-MdmX binding, luminescent assay | inhibition, % at 8 µM | actives 55% (n = 10,000) | AID 489028, 2010; in the data active means inhibition above about 40%
# Full FLuc ctr = full-length luciferase signal inhibition, confirmation, counter-screen for Mdm2/MdmX interaction inhibitor project, cell-based, single concentration, SaOS-2; AID 504607, 2011; shares compounds with Mdm2-MdmX inh; actives 77% (n = 6,200); SaOS-2 full-length luciferase counterscreen, luminescence; inhibition, % at 8 µM;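 active means mean inhibition at 8 µM reaching about 37%, which flags the compound as non-specific, limit read from the data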;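 further: p53-null SaOS-2 cells with luciferase driven by a doxycycline-inducible promoter; compound on cells about two nights before reading with doxycycline added after day one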
# Hits are given with their value; - = inactive; ? = inconclusive; . = no result given. The list is not random: actives were taken first. Their share in the collection is about 5.4%.
SMILES,T cruzi inh,Mdm2-MdmX inh,aSyn UTR inh,CSC inhib,SKKanGAS inh,Mdm2 MdmX conf,Full FLuc ctr
Nc1ccc2nc(NC(=O)C3CCCCC3)sc2c1,-,-,-,-,-,.,.
CC(=O)Nc1ccc(S(=O)(=O)N2CCCc3ccccc32)cc1,-,58,-,-,-,59,51
Cc1cc(C)n(-c2nc3ccccc3c(=O)n2OCC#N)n1,59.1,65.9,-,-,-,49.0,45.7
CCCn1c2ccccc2c2nnc(SC(CC)C(=O)Nc3sc4c(c3C#N)CCCC4)nc21 (stereo not given),-,53.9,-,-,-,-,.
COc1ccc(C2=NOC(C(=O)NCc3ccco3)C2)cc1 (stereo not given),-,-,-,.,-,.,.
Cc1cc(-c2ccc(C)c(S(=O)(=O)NCc3ccc(Br)cc3)c2)on1,-,64,-,-,-,52,42
CC(=O)Nc1ccc(-c2cc(-c3ccccc3)nc(-c3ccccc3)n2)cc1,-,56.3,-,-,-,46.9,92.2
Nc1nc(-c2cc(O)ccc2[N+](=O)[O-])cc(-c2ccccc2)c1[N+](=O)[O-],-,65,-,-,-,57,54
CC(=O)C1=C(O)C(=O)N(c2ccc(C(=O)O)cc2)C1c1ccc([N+](=O)[O-])cc1 (stereo not given),-,-,-,-,-,.,.
Cc1ccnc(N/C=C(\C#N)c2nc(-c3cccc(Br)c3)cs2)c1,-,53.4,-,-,-,-,.
N=c1n(Cc2ccccc2)c2ccccc2n1CC(O)COc1ccc(Cl)cc1Cl (stereo not given),-,100,90,.,.,100,61
O=c1[nH]c(CSc2ncnc3sc(-c4ccccc4)cc23)nc2ccccc12,-,87,-,-,-,-,.
O=C(CCN1CCN(c2ccccc2)CC1)N/N=C/c1ccc(O)c(O)c1O,-,.,-,.,-,.,.
CC1(C(=O)N/N=C/c2ccc([N+](=O)[O-])o2)CC1(Br)Br (stereo not given),-,-,-,-,-,.,.
O=C(CCCN1C(=O)/C(=C/c2ccccc2Cl)SC1=S)Nc1ccccn1,-,67,-,.,-,55,-
CC(=O)NC(C)c1cc(Cl)c2cccnc2c1O (stereo not given),.,-,.,-,.,.,.
Cc1cccc(C(=O)N[C@H](C(=O)Nc2ncc(C)s2)C(C)C)c1,-,67.9,-,78.7,-,63.8,98.9
Cn1c(N)c(C(=O)COC(=O)Cc2ccc(F)cc2)c(=O)n(C)c1=O,.,-,.,.,.,.,.
O=C(NCCN1CCN(c2ccc([N+](=O)[O-])cc2)CC1)NCc1ccccc1,-,-,-,-,-,.,.
CC1CCC(C(C)C)C(OCC(O)CNC(C)c2ccccc2)C1 (stereo not given),-,60,-,-,-,46,70
CCCc1nc2nc(C)c(NS(=O)(=O)c3ccc([N+](=O)[O-])cc3)c(=O)n2[nH]1,-,-,-,-,-,.,.
COc1ccc(Cn2ccnc2)cc1Br,-,-,-,-,-,.,.
N#CC(C(=O)Nc1ccc(Cl)c(Cl)c1)=C1Nc2ccccc2N1,-,59,-,-,-,-,37
CC(=O)c1ccc(-c2ccc([C@H]3[C@H]4C=CC[C@@H](C)[C@@H]4C(=O)N3Cc3ccccc3)c(F)c2)cc1,-,56.5,-,75.3,-,-,.
CC1(C)Cc2c(sc(NC(=O)c3ccc(S(=O)(=O)N4CCCC4)cc3)c2C#N)C(C)(C)N1,-,-,-,-,-,.,.
SMILES,T cruzi inh,Mdm2-MdmX inh,aSyn UTR inh,CSC inhib,SKKanGAS inh,Mdm2 MdmX conf,Full FLuc ctr
COc1cc(OC)c(N(C)C(=O)c2cc3c(s2)-c2ccccc2S(=O)(=O)C3)cc1Cl,-,-,-,-,-,.,.
CCOC(=S)SCC(=O)Nc1nc(-c2ccc(Br)cc2)cs1,-,84,70,85,-,76,102
NC(=O)c1nsc(C(=O)N(c2ccccc2F)C(C(=O)NCc2ccc(F)cc2)c2ccc(O)cc2)c1N (stereo not given),-,65,-,.,-,63,81
COc1ccc(/C=N/N=C2/NC(=O)C(c3ccccc3)(c3ccccc3)S2)cc1,-,61,-,-,-,-,.
O=C(NC(=S)Nc1ccccc1N1CCCC1)c1cccc(F)c1,-,-,-,-,-,.,.
Cc1nc2cc(NC(=O)c3ccc(S(=O)(=O)N(C)c4ccccc4)cc3)ccc2o1,-,-,-,-,-,.,.
CCOC(=O)C1=C(c2ccccc2)N=c2s/c(=C\c3ccco3)c(=O)n2C1c1cccs1 (stereo not given),-,-,-,.,-,.,.
O=C(NCCCNC(=O)c1cnccn1)c1ccc(Cl)cc1,-,-,-,-,-,.,.
Cc1ccc(N=c2c([N+](=O)[O-])nn(-c3ccc4c(c3)OCCO4)n2O)cc1F,?,80,-,-,-,95,-
CCOC(=O)c1c(C)[nH]c(C(=O)C(C)OC(=O)c2oc3ccccc3c2COC)c1C (stereo not given),-,-,-,-,-,.,.
COC(=O)C1=C(C)N(Cc2ccccc2)C(=NCc2ccc(OC)cc2)N[C@H]1c1ccccc1,.,65,.,-,.,-,.
N#C/C(=C\C=C\c1ccccc1[N+](=O)[O-])C(=O)NC1CCCCC1,-,99,-,82,-,61,54
O=S(=O)(Nc1cccc2ncccc12)c1cccs1,-,74.1,-,-,87.2,100.2,52.0
CC1(C)Cc2c(sc(NC(=O)C(=O)N3CCOCC3)c2C(N)=O)CO1,-,-,-,-,-,.,.
O=C(c1ccccc1)c1cnc(Nc2ccc(Cl)c(Cl)c2)s1,-,70.7,-,-,-,-,.
Cc1ccc([C@@H]2CC=C(C(=O)O)CN2S(=O)(=O)c2ccc(C)cc2)cc1,.,-,.,-,.,.,.
CC1=NN(c2ccc(C)cc2)C(=O)/C1=C/c1ccc(-c2cc([N+](=O)[O-])ccc2O)o1,-,67,-,.,-,-,.
CC(=O)Oc1c(I)cc(I)cc1C(=O)Nc1ccc(Cl)cc1,-,90,-,108,124,53,-
Cc1cc(NC(=O)/C=C/C(=O)N(CC(=O)NC2CCCC2)c2cccc3ccccc23)no1,-,53,-,-,-,-,.
COc1ccccc1C(=O)NC(=O)CSc1nc(C)cs1,-,-,-,-,-,.,.
O=C(N/N=C\c1ccccc1)c1ccccc1-n1cccc1,-,-,-,-,-,.,.

# Source: PubChem BioAssay (several laboratories)
